Source: ChEMBL document CHEMBL4011643, “Triaryl Benzimidazoles as a New Class of Antibacterial Agents against Resistant Pathogenic Microorganisms” (J Med Chem, 2017)
Values after ≈ are worked out from the molar mass of the structure shown.

Tests used:
[1] = Cytotoxicity against human HeLa cells assessed as cell viability at 25 uM after 24 hrs by MTT assay; format: cell-based; conditions: read-out: Activity
Outline: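 HeLa cells, 10000 per well, were grown at 37 °C in 5% CO2 and allowed to settle for 24 h. Compound was then added in triplicate for 24 h of continuous exposure. Viability was read by MTT colorimetry, with absorbance at 570 nm.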

Enterococcus faecalis [2] = assay: Antibacterial activity against vancomycin-resistant Enterococcus faecalis NCTC 12201 after 20 hrs by broth microdilution method; format: functional; conditions: NCTC 12201, 20 h
Outline: (§1)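 Broth microdilution in Tryptic Soy Broth; growth read as OD600 after 20 h. MIC taken as the lowest drug concentration giving OD600 below 0.1. Run in triplicate.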

Enterococcus faecium = assay: Antibacterial activity against vancomycin-resistant Enterococcus faecium NCTC 12204 after 20 hrs by broth microdilution method; format: functional; conditions: NCTC 12204, 20 h; outline: as §1
Enterococcus faecalis [3] = assay: Antibacterial activity against vancomycin-sensitive Enterococcus faecalis NCTC 775 after 20 hrs by broth microdilution method; format: functional; conditions: NCTC 775, 20 h
Outline: (§2)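 Broth microdilution in Tryptic Soy Broth, done in triplicate. Growth was read as OD600 after 20 h. MIC is the lowest drug concentration giving OD600 below 0.1.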

Staphylococcus aureus [4] = assay: Antibacterial activity against methicillin-resistant Staphylococcus aureus EMRSA-15 after 20 hrs by broth microdilution method; format: functional; conditions: EMRSA-15, 20 h; outline: as §1
Staphylococcus aureus [5] = assay: Antibacterial activity against methicillin-resistant Staphylococcus aureus MRSA252 after 20 hrs by broth microdilution method; format: functional; conditions: MRSA252, 20 h; outline: as §1
Staphylococcus aureus [6] = assay: Antibacterial activity against methicillin-sensitive Staphylococcus aureus ATCC 9144 after 20 hrs by broth microdilution method; format: functional; conditions: ATCC 9144, 20 h; outline: as §2
[7] = Stabilization of FAM/TAMRA-labeled AT-rich DNA duplex (unknown origin) assessed as change in melting temperature at 1 uM by FRET-based assay
Outline: (§3)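 FRET melting of a FAM/TAMRA-labelled AT-rich oligonucleotide, 400 nM working solution in 50 mM potassium, 50 mM cacodylate, pH 7.4. DNA was annealed at 85 °C for 6 min, then held at 25 °C for 5 h, and mixed 1:1 with sample. Fluorescence was read every 0.5 °C from 30 to 100 °C, with a 30 s hold per step. ΔTm is measured against the blank, in triplicate.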

[8] = Stabilization of FAM/TAMRA-labeled AT-rich DNA duplex (unknown origin) assessed as change in melting temperature at 5 uM by FRET-based assay; outline: as §3
Klebsiella pneumoniae [9] = assay: Antibacterial activity against Klebsiella pneumoniae NCTC 13368 after 20 hrs in the presence of Pa-beta-N and magnesium ions by broth microdilution method; format: functional; conditions: NCTC 13368, 20 h; outline: as §2
Klebsiella pneumoniae [10] = assay: Antibacterial activity against Klebsiella pneumoniae NCTC 13368 after 20 hrs by broth microdilution method; format: functional; conditions: NCTC 13368, 20 h; outline: as §2
Klebsiella pneumoniae [11] = assay: Antibacterial activity against Klebsiella pneumoniae M6 after 20 hrs in the presence of PMBN by broth microdilution method; format: functional; conditions: M6, 20 h; outline: as §2
Acinetobacter baumannii [12] = assay: Antibacterial activity against Acinetobacter baumannii AYE after 20 hrs by broth microdilution method; format: functional; outline: as §2
Acinetobacter baumannii [13] = assay: Antibacterial activity against Acinetobacter baumannii AYE after 20 hrs in the presence of Pa-beta-N and magnesium ions by broth microdilution method; format: functional; outline: as §2
Acinetobacter baumannii [14] = assay: Antibacterial activity against Acinetobacter baumannii AYE after 20 hrs in the presence of PMBN by broth microdilution method; format: functional; outline: as §2
Acinetobacter baumannii [15] = assay: Antibacterial activity against Acinetobacter baumannii ATCC 17978 after 20 hrs by broth microdilution method; format: functional; conditions: ATCC 17978, 20 h; outline: as §2
Acinetobacter baumannii [16] = assay: Antibacterial activity against Acinetobacter baumannii ATCC 17978 after 20 hrs in the presence of Pa-beta-N and magnesium ions by broth microdilution method; format: functional; conditions: ATCC 17978, 20 h; outline: as §2
Acinetobacter baumannii [17] = assay: Antibacterial activity against Acinetobacter baumannii ATCC 17978 after 20 hrs in the presence of PMBN by broth microdilution method; format: functional; conditions: ATCC 17978, 20 h; outline: as §2
Klebsiella pneumoniae [18] = assay: Antibacterial activity against Klebsiella pneumoniae M6 after 20 hrs by broth microdilution method; format: functional; conditions: M6, 20 h; outline: as §2
Klebsiella pneumoniae [19] = assay: Antibacterial activity against Klebsiella pneumoniae M6 after 20 hrs in the presence of Pa-beta-N and magnesium ions by broth microdilution method; format: functional; conditions: M6, 20 h; outline: as §2
Klebsiella pneumoniae [20] = assay: Antibacterial activity against Klebsiella pneumoniae NCTC 13368 after 20 hrs in the presence of PMBN by broth microdilution method; format: functional; conditions: NCTC 13368, 20 h; outline: as §2
Pseudomonas aeruginosa [21] = assay: Antibacterial activity against Pseudomonas aeruginosa PAO1 after 20 hrs by broth microdilution method; format: functional; conditions: PAO1, 20 h; outline: as §2
Pseudomonas aeruginosa [22] = assay: Antibacterial activity against Pseudomonas aeruginosa PAO1 after 20 hrs in the presence of Pa-beta-N and magnesium ions by broth microdilution method; format: functional; conditions: PAO1, 20 h; outline: as §2
Pseudomonas aeruginosa [23] = assay: Antibacterial activity against Pseudomonas aeruginosa PAO1 after 20 hrs in the presence of PMBN by broth microdilution method; format: functional; conditions: PAO1, 20 h; outline: as §2
Pseudomonas aeruginosa [24] = assay: Antibacterial activity against Pseudomonas aeruginosa NCTC 13437 after 20 hrs by broth microdilution method; format: functional; conditions: NCTC 13437, 20 h; outline: as §2
Pseudomonas aeruginosa [25] = assay: Antibacterial activity against Pseudomonas aeruginosa NCTC 13437 after 20 hrs in the presence of Pa-beta-N and magnesium ions by broth microdilution method; format: functional; conditions: NCTC 13437, 20 h; outline: as §2
Pseudomonas aeruginosa [26] = assay: Antibacterial activity against Pseudomonas aeruginosa NCTC 13437 after 20 hrs in the presence of PMBN by broth microdilution method; format: functional; conditions: NCTC 13437, 20 h; outline: as §2

## Cc1nc2cc(C(=O)NCCCN(C)C)ccc2n1-c1ccc(-c2cccc(NC(=O)c3ccc4nc(CCCN(C)C)[nH]c4c3)c2)cn1
[1]
  viability at 24 h, 25 µM: 39%
Enterococcus faecalis [2]
  MIC: 32 to 64 µg/mL (≈ 48.6 to 97.3 µM)
Enterococcus faecium
  MIC: 64 µg/mL (≈ 97.3 µM)
Enterococcus faecalis [3]
  MIC: > 128 µg/mL
Staphylococcus aureus [4]
  MIC: > 128 µg/mL
Staphylococcus aureus [5]
  MIC: > 128 µg/mL
Staphylococcus aureus [6]
  MIC: > 128 µg/mL

## Cc1nc2ccc(C(=O)Nc3cccc(-c4ccc(-n5c(C)nc6cc(C(=O)NCCCN7CCCC7)ccc65)nc4)c3)cc2[nH]1
Enterococcus faecalis [2]
  MIC: > 128 µg/mL
Staphylococcus aureus [4]
  MIC: > 128 µg/mL

## Cc1nc2cc(C(=O)NCCCN(C)C)ccc2n1-c1ccc(Br)cn1
Enterococcus faecalis [2]
  MIC: > 128 µg/mL
Staphylococcus aureus [4]
  MIC: > 128 µg/mL

## Cn1cc(NC(=O)c2cc(NC(=O)CN=C(N)N)cn2C)cc1C(=O)NCCC(=N)N [NETROPSIN]
[7]
  deltaTm: 16.5 °C
[8]
  deltaTm: 22.2 °C

## CN[C@H](CC(C)C)C(=O)N[C@H]1C(=O)N[C@@H](CC(N)=O)C(=O)N[C@H]2C(=O)N[C@H]3C(=O)N[C@H](C(=O)N[C@H](C(=O)O)c4cc(O)cc(O)c4-c4cc3ccc4O)[C@H](O)c3ccc(c(Cl)c3)Oc3cc2cc(c3O[C@@H]2O[C@H](CO)[C@@H](O)[C@H](O)[C@H]2O[C@H]2C[C@](C)(N)[C@H](O)[C@H](C)O2)Oc2ccc(cc2Cl)[C@H]1O [VANCOMYCIN]
Enterococcus faecalis [2]
  MIC: > 128 µg/mL
Enterococcus faecium
  MIC: > 128 µg/mL
Enterococcus faecalis [3]
  MIC: 1 µg/mL (≈ 0.69 µM)

## Cc1nc2ccc(C(=O)Nc3cccc(-c4ccc(-n5c(C)nc6cc(C(=O)NCCCN7CCN(C)CC7)ccc65)nc4)c3)cc2[nH]1
Klebsiella pneumoniae [9]
  MIC: > 32 µg/mL
Klebsiella pneumoniae [10]
  MIC: > 32 µg/mL
Klebsiella pneumoniae [11]
  MIC: > 32 µg/mL
[1]
  viability at 24 h, 25 µM: > 98%
Enterococcus faecalis [2]
  MIC: 64 µg/mL (≈ 99.7 µM)
Enterococcus faecium
  MIC: > 128 µg/mL
Enterococcus faecalis [3]
  MIC: > 128 µg/mL
Staphylococcus aureus [4]
  MIC: > 128 µg/mL
Staphylococcus aureus [5]
  MIC: > 32 µg/mL
Staphylococcus aureus [6]
  MIC: 16 µg/mL (≈ 24.9 µM)
Acinetobacter baumannii [12]
  MIC: > 32 µg/mL
Acinetobacter baumannii [13]
  MIC: > 32 µg/mL
Acinetobacter baumannii [14]
  MIC: > 32 µg/mL
Acinetobacter baumannii [15]
  MIC: > 32 µg/mL
Acinetobacter baumannii [16]
  MIC: > 32 µg/mL
Acinetobacter baumannii [17]
  MIC: > 32 µg/mL
Klebsiella pneumoniae [18]
  MIC: > 32 µg/mL
Klebsiella pneumoniae [19]
  MIC: > 32 µg/mL
Klebsiella pneumoniae [20]
  MIC: > 32 µg/mL
Pseudomonas aeruginosa [21]
  MIC: > 32 µg/mL
Pseudomonas aeruginosa [22]
  MIC: > 32 µg/mL
Pseudomonas aeruginosa [23]
  MIC: > 32 µg/mL
Pseudomonas aeruginosa [24]
  MIC: > 32 µg/mL
Pseudomonas aeruginosa [25]
  MIC: > 32 µg/mL
Pseudomonas aeruginosa [26]
  MIC: > 32 µg/mL

## Cc1nc2cc(C(=O)NCCCN(C)C)ccc2n1-c1ccc(-c2cccc(NC(=O)c3ccccc3)c2)cn1
Enterococcus faecalis [2]
  MIC: > 128 µg/mL
Staphylococcus aureus [4]
  MIC: > 128 µg/mL
